From ChEMBL document CHEMBL1128640, “Thiopyranol[2,3,4-c,d]indoles as inhibitors of 5-lipoxygenase, 5-lipoxygenase-activating protein, and leukotriene C4 synthase” (J Med Chem, 1995)

How the values were obtained:
[1] = target: T1, Polyunsaturated fatty acid 5-lipoxygenase (Homo sapiens, UniProt P09917); assay: Inhibition of Human 5-lipoxygenase
T1 sequence (P09917 whole entry): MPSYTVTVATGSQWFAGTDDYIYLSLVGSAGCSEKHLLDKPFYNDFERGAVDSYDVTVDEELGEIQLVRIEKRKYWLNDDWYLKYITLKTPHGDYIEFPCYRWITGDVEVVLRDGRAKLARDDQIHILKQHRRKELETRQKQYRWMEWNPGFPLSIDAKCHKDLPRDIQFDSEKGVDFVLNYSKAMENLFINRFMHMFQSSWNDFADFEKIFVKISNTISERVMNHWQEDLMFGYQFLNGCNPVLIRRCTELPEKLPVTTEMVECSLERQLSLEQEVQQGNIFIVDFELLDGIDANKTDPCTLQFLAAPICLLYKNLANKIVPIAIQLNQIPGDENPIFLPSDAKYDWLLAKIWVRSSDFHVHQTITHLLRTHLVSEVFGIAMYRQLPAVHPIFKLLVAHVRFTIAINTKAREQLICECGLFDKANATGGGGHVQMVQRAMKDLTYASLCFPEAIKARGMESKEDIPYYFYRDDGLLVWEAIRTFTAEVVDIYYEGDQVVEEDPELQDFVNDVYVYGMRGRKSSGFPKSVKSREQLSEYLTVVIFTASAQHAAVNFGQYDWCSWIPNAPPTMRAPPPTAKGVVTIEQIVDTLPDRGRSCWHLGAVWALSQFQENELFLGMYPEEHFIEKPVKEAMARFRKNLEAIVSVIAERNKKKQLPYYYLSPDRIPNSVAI
Summary of the method: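 Enzyme source is the 100000g supernatant (S100) of insect cells overexpressing human 5-LO. Activity followed spectrophotometrically as 5-HPETE production. IC50 is the mean of at least two independent determinations unless the value came from a single titration.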

[2] = target: T2, Arachidonate 5-lipoxygenase-activating protein (Homo sapiens, UniProt P20292); assay: Inhibition of 5-lipoxygenase activating protein using human leukocyte membrane preparations
T2 sequence (P20292 whole entry): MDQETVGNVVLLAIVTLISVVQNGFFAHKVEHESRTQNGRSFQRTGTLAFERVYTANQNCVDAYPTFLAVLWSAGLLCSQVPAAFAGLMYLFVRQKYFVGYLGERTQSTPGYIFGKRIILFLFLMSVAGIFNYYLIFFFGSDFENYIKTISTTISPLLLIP
Summary of the method: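 Binding assay on human leukocyte membrane preparations, measuring displacement of [¹²⁵I]-L-691,831 by drug. IC50 is the mean of at least two independent determinations unless the value came from a single titration.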

[3] = Bioavailability in rat; type: ADME, organism-based; details: in vivo
Summary of the method: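 Rats dosed with sodium salts, 20 mg/kg po in 1% methocel and 5 mg/kg iv in PEG 200 (n = 2); plasma profiles collected over 0–6 h. Bioavailability calculated as AUC_po/4 × AUC_iv.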

Rattus norvegicus = assay: Compound was tested for the inhibition of dyspnea in hyperreactive rats dosed at 5 mg/kg po; type: functional; details: for inhibition in vivo at 5 mg/kg: Rattus norvegicus, po
Summary of the method: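 Inbred hyperreactive rats (n = 6) pretreated with methysergide 3 μg/kg iv. Sodium salt given po in 1% or 0.5% methocel 2 h before ovalbumin antigen challenge. Read-out is percent inhibition of dyspnea duration versus litter mate-matched vehicle-treated controls.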

CC1Cc2c(OCc3ccccn3)ccc3c2c(c(CSc2ccccc2C(=O)O)n3Cc2ccc(Cl)cc2)S1 (stereo not given)
IC50 [1]: 0.055 µM
IC50 [2]: 0.76 µM

CC1Cc2c(OCc3ccc4ccccc4n3)ccc3c2c(c(COc2ccccc2CC(=O)O)n3Cc2ccc(Cl)cc2)S1 (stereo not given)
IC50 [1]: 0.1 µM
IC50 [2]: 0.032 µM

CC1Cc2c(OCc3ccc4ccccc4n3)ccc3c2c(c(CSc2ccccc2C(=O)O)n3Cc2ccc(Cl)cc2)S1 (stereo not given)
IC50 [1]: 0.07 µM
IC50 [2]: 0.072 µM

CC1Cc2c(OCc3ccc(-c4ccccc4)cn3)ccc3c2c(c(CCOc2ccccc2CC(=O)O)n3Cc2cccc(Cl)c2)S1 (stereo not given)
IC50 [1]: 0.04 µM

CC1Cc2c(OCc3ccc(-c4ccccc4)cn3)ccc3c2c(c(CCOc2ccccc2CC(=O)O)n3Cc2cccc(F)c2)S1 (stereo not given)
IC50 [1]: 0.023 µM
bioavailability [3]: 44%
inhibition in vivo at 5 mg/kg (Rattus norvegicus): 59%

CC1Cc2c(OCc3ccc(-c4ccccc4)cn3)ccc3c2c(c(CCOc2ccc(Cl)cc2C(=O)O)n3Cc2ccc(Cl)cc2)S1 (stereo not given)
IC50 [1]: 0.13 µM

CCC(OCCc1c2c3c(c(OCc4ccc(-c5ccccc5)cn4)ccc3n1Cc1ccc(Cl)cc1)CC(C)S2)C(=O)O (stereo not given)
inhibition in vivo at 5 mg/kg (Rattus norvegicus): 50%

CC(C)c1ccc2c(c1)c(SC(C)(C)C)c(CC(C)(C)C(=O)O)n2Cc1ccc(Cl)cc1
IC50 [1]: > 0.01 µM

CC1Cc2c(OCc3ccc(-c4ccccc4)cn3)ccc3c2c(c(CCSc2ccccc2C(=O)O)n3Cc2ccc(Cl)cc2)S1 (stereo not given)
IC50 [1]: 0.03 µM
bioavailability [3]: 10%

CC1Cc2c(OCc3ccc(-c4ccccc4)cn3)ccc3c2c(c(COc2ccccc2CC(=O)O)n3Cc2ccc(Cl)cc2)S1 (stereo not given)
IC50 [1]: 0.026 µM
bioavailability [3]: 35%
inhibition in vivo at 5 mg/kg (Rattus norvegicus): 27%

CC1Cc2c(OCc3cc4ccccc4cn3)ccc3c2c(c(CSc2ccccc2C(=O)O)n3Cc2ccc(Cl)cc2)S1 (stereo not given)
IC50 [1]: 0.175 µM
IC50 [2]: 2.9 µM

CC1Cc2c(OCc3ccc(-c4ccccc4)cn3)ccc3c2c(c(CCOc2cccc(C(=O)O)c2)n3Cc2ccc(Cl)cc2)S1 (stereo not given)
IC50 [1]: 0.17 µM

CC1Cc2c(OCc3ccc(-c4ccccc4)cn3)ccc3c2c(c(CCOc2ccccc2C(=O)O)n3Cc2ccc(Cl)cc2)S1 (stereo not given)
IC50 [1]: 0.06 µM
bioavailability [3]: 37%
inhibition in vivo at 5 mg/kg (Rattus norvegicus): 42%

CC1Cc2c(OCc3ccc(-c4ccccc4)cn3)ccc3c2c(c(CSc2ccccc2C(=O)O)n3Cc2ccc(Cl)cc2)S1 (stereo not given)
IC50 [1]: 0.03 µM
bioavailability [3]: < 5%

CC1Cc2c(OCc3ccc(-c4ccccc4)cn3)ccc3c2c(c(CCOc2ccccc2CC(=O)O)n3Cc2ccc(F)cc2)S1 (stereo not given)
IC50 [1]: 0.06 µM
bioavailability [3]: 4%
inhibition in vivo at 5 mg/kg (Rattus norvegicus): 36%

CC1Cc2c(OCc3ccc(-c4ccccc4)cn3)ccc3c2c(c(CCc2ccccc2C(=O)O)n3Cc2ccc(Cl)cc2)S1 (stereo not given)
IC50 [1]: 0.36 µM

CC1Cc2c(OCc3ccc(-c4ccccc4)cn3)ccc3c2c(c(COCc2ccccc2C(=O)O)n3Cc2ccc(Cl)cc2)S1 (stereo not given)
IC50 [1]: 0.062 µM

COc1ccc(COc2ccc3c4c2CC(C)Sc4c(CSc2ccccc2C(=O)O)n3Cc2ccc(Cl)cc2)nc1 (stereo not given)
IC50 [1]: 0.052 µM
IC50 [2]: 0.37 µM

CC1Cc2c(OCc3ccc(-c4ccccc4)cn3)ccc3c2c(c(CCOc2ccccc2CC(=O)O)n3Cc2ccc(Cl)cc2)S1 (stereo not given)
IC50 [1]: 0.06 µM
bioavailability [3]: 15%
inhibition in vivo at 5 mg/kg (Rattus norvegicus): 47%

CC1Cc2c(OCc3ccc(-c4ccccc4)cn3)ccc3c2c(c(COc2ccccc2CC(=O)O)n3Cc2cccc(Cl)c2)S1 (stereo in doubt; 14b)
IC50 [1]: 0.018 µM
F [3]: 11%
inhibition in vivo at 5 mg/kg (Rattus norvegicus): 74%

CC1Cc2c(OCc3ccc(-c4ccccc4)cn3)ccc3c2c(c(COc2ccccc2CC(=O)O)n3Cc2cccc(Cl)c2)S1 (stereo in doubt; (+)14b)
IC50 [1]: 0.095 µM

CC1Cc2c(OCc3ccc(-c4ccccc4)cn3)ccc3c2c(c(COc2ccccc2CC(=O)O)n3Cc2cccc(Cl)c2)S1 (stereo in doubt; (-)14b)
IC50 [1]: 0.01 µM
F [3]: 32%
Inhibition (Rattus norvegicus; 5 mg/kg): 58%

CC(C)(C)Sc1c(CC(C)(C)C(=O)O)n(Cc2ccc(Cl)cc2)c2ccc(OCc3ccc4ccccc4n3)cc12 [QUIFLAPON]
IC50 [1]: > 10 µM
IC50 [2]: 0.0016 µM
